Measurements collected from several papers.
Lines come from different studies, so protocols differ.
Target: Carbonic anhydrase 1 (CA1, Homo sapiens, UniProt P00915)
Read-out: enzyme activity
Mode: inhibitor

Structure (SMILES)	assay	Ki
CC(C)(C)CCC(=O)Nc1nnc(S(N)(=O)=O)s1	stopped-flow	0.267 µM
OC(Cn1cncn1)(Cn1cncn1)c1ccc(F)cc1F		7.56 µM
CCOC(=O)c1ccc(=O)oc1	stopped-flow	> 100 µM
CC[C@H]1OC(=O)[C@H](C)[C@@H](O[C@H]2C[C@@](C)(OC)[C@@H](O)[C@H](C)O2)[C@H](C)[C@@H](O[C@@H]2O[C@H](C)C[C@H](N(C)C)[C@H]2O)[C@](C)(O)C[C@@H](C)CN(C)[C@H](C)[C@@H](O)[C@]1(C)O		10.2 µM
CC1CCCCC1OC(=O)c1ccc(=O)oc1 (centres unmarked)	stopped-flow	> 100 µM
CC1CCC(CC(=O)Nc2nnc(S(N)(=O)=O)s2)CC1 (centres unmarked)	stopped-flow	0.0692 µM
O=C(Oc1ccc(Cl)cc1)c1ccc(=O)oc1	stopped-flow	> 100 µM
CC(C)[C@H](N)C(=O)OCCOCn1cnc2c(=O)[nH]c(N)nc21		8.7 µM
N#CSCc1cc(=O)oc2cc(O)ccc12	stopped-flow	> 100 µM
CC1CCCC(C(=O)Nc2nnc(S(N)(=O)=O)s2)C1 (centres unmarked)	stopped-flow	0.0827 µM
N#CSCCCCOc1ccc2c(-c3ccccc3)cc(=O)oc2c1	stopped-flow	> 100 µM
O=C(OC1CCCCC1)c1ccc(=O)oc1	stopped-flow	> 100 µM
CC1(C)CCN(CC(=O)Nc2nnc(S(N)(=O)=O)s2)CC1	stopped-flow	0.0541 µM
COc1cc(C)c(/C=C/C(C)=C/C=C/C(C)=C/C(=O)O)c(C)c1C		7.68 µM
COc1ccc(OC(=O)c2ccc(=O)oc2)cc1	stopped-flow	> 100 µM
CN(C)CCC(c1ccccc1)c1ccccn1 (centres unmarked)		13.9 µM
NS(=O)(=O)c1nnc(NC(=O)CCC2CCCCO2)s1 (centres unmarked)	stopped-flow	0.75 µM
O=C(O)c1cccc(=O)o1	stopped-flow	> 100 µM
CN(C/C=C/C#CC(C)(C)C)Cc1cccc2ccccc12		20.6 µM
CC(C(=O)Nc1nnc(S(N)(=O)=O)s1)C1CCCCC1 (centres unmarked)	stopped-flow	0.0475 µM
